Assay results from ChEMBL document CHEMBL1130129, “Immunologically specific activation of a cephalosporin derivative of mitomycin C by monoclonal antibody beta-lactamase conjugates” (J Med Chem, 1997).

Tests used:
Format in all cases: functional, cell-based
H2987 cell line [1] = experiment: Inhibitory activity against H2987, human lung adenocarcinoma cell line in absence of Enterobacter cloacae bL
Procedure, shortened: (§1)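 Cells plated at 4000 or 8000/well in IMDM with 10% FBS, left to adhere 18 h at 37 °C, then washed with RPMI/10% FBS. Compound exposure 1 h at 37 °C with no enzyme, followed by IMDM wash and 18 h culture. [3H]thymidine pulse at 1 µCi/well (18 h at 4000 cells/well, 6 h at 8000). IC50 is the concentration giving 50% incorporation versus untreated cells; mean of five experiments.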

H2987 cell line [2] = experiment: Inhibitory activity against H2987, human lung adenocarcinoma cell line in presence of Enterobacter cloacae bL
Procedure, shortened: (§2)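 Adherent cells (4000 or 8000/well, 18 h, 37 °C, IMDM/10% FBS) washed with RPMI/10% FBS. Exposed 1 h at 37 °C to graded compound concentrations together with purified E. cloacae β-lactamase (10 µg/mL), then washed and cultured 18 h. [3H]thymidine pulse at 1 µCi/well (18 h or 6 h by seeding density). IC50 is 50% incorporation relative to untreated controls; five independent experiments.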

Clone 62 [3] = experiment: Inhibitory activity against clone62, a mouse melanoma cell line in absence of Enterobacter cloacae bL; procedure, shortened: as §1
Clone 62 [4] = experiment: Inhibitory activity against clone62, a mouse melanoma cell line in presence of Enterobacter cloacae bL; procedure, shortened: as §2

## CO[C@@]12[C@H](COC(N)=O)C3=C(C(=O)C(C)=C(NCC4=C(C(=O)O)N5C(=O)[C@@H](NC(=O)CCCC(=O)O)[C@H]5SC4)C3=O)N1C[C@@H]1N[C@@H]12
H2987 cell line [1]
  IC50: 26.4 µM
H2987 cell line [2]
  IC50: 1200 nM
Clone 62 [3]
  IC50: 30.1 µM
Clone 62 [4]
  IC50: 3000 nM

## CO[C@@]12[C@H](COC(N)=O)C3=C(C(=O)C(C)=C(NCC4=C(C(=O)O)N5C(=O)[C@@H](NC(=O)Cc6ccccc6)[C@H]5SC4)C3=O)N1C[C@@H]1N[C@@H]12
H2987 cell line [1]
  IC50: 10.4 µM
H2987 cell line [2]
  IC50: 2800 nM
Clone 62 [3]
  IC50: 3.5 µM
Clone 62 [4]
  IC50: 1400 nM

## CO[C@@]12[C@H](COC(N)=O)C3=C(C(=O)C(C)=C(N)C3=O)N1C[C@@H]1N[C@@H]12 [MITOMYCIN]
H2987 cell line [1]
  IC50: 1.6 µM
Clone 62 [3]
  IC50: 1.5 µM
